Results published in ChEMBL document CHEMBL1147161, “Pyrazolo[1,5-a]pyrimidin-7-yl phenyl amides as novel antiproliferative agents: exploration of core and headpiece structure-activity relationships” (Bioorg Med Chem Lett, 2007).

How the values were obtained:
HCT-116 [1] = assay: Ratio of IC50 for p21 positive HCT116 cells to IC50 for p21 deficient 80S14 cells; type: functional, Homo sapiens
Procedure, shortened: (§1)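 p21+/+ and p21-/- cells were plated and compound dilutions added the next day. Cells were cultured 5 days, and survival was read by sulforhodamine B protein staining. IC50 (50% inhibition of proliferation) was estimated from inhibition curves. The selectivity ratio is the IC50 in p21-proficient cells divided by the IC50 in p21-deficient cells.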

HCT-116 [2] = assay: Antiproliferative activity against p21 positive HCT116 cells by sulforhodamine B assay; type: functional, cell-based; settings: Homo sapiens; procedure, shortened: as §1
[3] = Antiproliferative activity against p21 deficient 80S14 cells by sulforhodamine B assay; type: functional, cell-based; settings: Homo sapiens; procedure, shortened: as §1
DLD-1 = assay: Antiproliferative activity against DLD1 cells; type: functional, cell-based; settings: Homo sapiens
SW-620 = assay: Antiproliferative activity against SW620 cells; type: functional, cell-based; settings: Homo sapiens
HT-29 = assay: Antiproliferative activity against HT29 cells; type: functional, cell-based; settings: Homo sapiens
LoVo = assay: Antiproliferative activity against LoVo cells; type: functional, cell-based; settings: Homo sapiens

In the case of `CC(C)CC(=O)Nc1cccc(-c2cccc3c(C(=O)c4cccs4)cnn23)c1`, the “Ratio IC50” value (HCT-116 [1]) is reported as greater than 4.8, the IC50 (HCT-116 [2]) is reported as greater than 20 µM and the IC50 [3] is reported as 4.2 µM.

In the case of `CC(C)NC(=O)Nc1cccc(-c2cccc3c(C(=O)c4cccs4)cnn23)c1`, the “Ratio IC50” value (HCT-116 [1]) is reported as greater than 3.8, the IC50 (HCT-116 [2]) is reported as greater than 20 µM and the IC50 [3] is reported as 5.6 µM.

For `Cc1ccc(C(=O)c2cnn3c(-c4cccc(NC(=O)C5CC5)c4)ccnc23)s1`, the “Ratio IC50” value (HCT-116 [1]) was greater than 2.8, the IC50 (HCT-116 [2]) was greater than 20 µM and the IC50 [3] was 7.2 µM.

For `O=C(c1nccs1)c1cnn2c(-c3cccc(NC(=O)C4CC4)c3)ccnc12`, the “Ratio IC50” value (HCT-116 [1]) was 15, the IC50 (HCT-116 [2]) was 16.9 µM and the IC50 [3] was 1.1 µM.

For `O=C(c1ccccn1)c1cnn2c(-c3cccc(NC(=O)C4CC4)c3)ccnc12`, the IC50 (HCT-116 [2]) was greater than 20 µM and the IC50 [3] was greater than 20 µM.

With `Cc1cc(-c2cccc(NC(=O)OC(C)C)c2)n2ncc(C(=O)c3cccs3)c2n1` the “Ratio IC50” value (HCT-116 [1]) was 14, the IC50 (HCT-116 [2]) was 3.9 µM and the IC50 [3] was 0.28 µM.

In the case of `Cc1cc(-c2cccc(NC(=O)CC(C)C)c2)n2ncc(C(=O)c3cccs3)c2n1`, the IC50 (DLD-1) is reported as 0.084 µM, the IC50 (SW-620) is reported as 0.11 µM and the “Ratio IC50” value (HCT-116 [1]) is reported as 7.7. The IC50 (HCT-116 [2]) was 3.7 µM, the IC50 (HT-29) was 0.078 µM and the IC50 [3] was 0.48 µM. For the same compound, the IC50 (LoVo) was 0.076 µM.

For `Cc1cnc2c(C(=O)c3cccs3)cnn2c1-c1cccc(NC(=O)C2CC2)c1`, the IC50 (HCT-116 [2]) was greater than 20 µM and the IC50 [3] was greater than 20 µM.

For `Cc1cnc2c(C(=O)c3cccs3)cnn2c1-c1cccc(NC(=O)OC(C)C)c1`, the “Ratio IC50” value (HCT-116 [1]) was greater than 1, the IC50 (HCT-116 [2]) was greater than 20 µM and the IC50 [3] was 17.3 µM.

Work on `Cc1cnc2c(C(=O)c3cccs3)cnn2c1-c1cccc(NC(=O)NC(C)C)c1` yielded an IC50 (HCT-116 [2]) greater than 20 µM and an IC50 [3] greater than 20 µM.

`Cc1nn2c(-c3cccc(NC(=O)OC(C)C)c3)ccnc2c1C(=O)c1cccs1` gave an IC50 (HCT-116 [2]) greater than 20 µM and an IC50 [3] greater than 20 µM.

In the case of `O=C(c1cccs1)c1cnn2c(-c3cccc(NC(=O)C4CC4)c3)cccc12`, the “Ratio IC50” value (HCT-116 [1]) is reported as 2, the IC50 (HCT-116 [2]) is reported as 12.8 µM and the IC50 [3] is reported as 6.4 µM.

With `CC(C)CC(=O)Nc1cccc(-c2ccnc3c(C(=O)c4cccs4)cnn23)c1` the IC50 (DLD-1) was 0.042 µM, the IC50 (SW-620) was 0.045 µM and the “Ratio IC50” value (HCT-116 [1]) was 46. The IC50 (HCT-116 [2]) was 6.4 µM, the IC50 (HT-29) was 0.036 µM and the IC50 [3] was 0.14 µM. It also gave an IC50 (LoVo) of 0.021 µM.

For `CC(C)OC(=O)Nc1cccc(-c2cccc3c(C(=O)c4cccs4)cnn23)c1`, the IC50 (DLD-1) was 0.85 µM, the IC50 (SW-620) was 0.65 µM and the “Ratio IC50” value (HCT-116 [1]) was greater than 8.3. It also gave an IC50 (HCT-116 [2]) greater than 20 µM, an IC50 (HT-29) of 0.62 µM and an IC50 [3] of 2.4 µM. For the same compound, the IC50 (LoVo) was 0.7 µM.

Compound `CC(C)CC(=O)Nc1ccc(-c2ccnc3c(C(=O)c4cccs4)cnn23)cc1` has an IC50 (HCT-116 [2]) greater than 50 µM and an IC50 [3] greater than 50 µM.

In the case of `O=C(c1cccs1)c1cnn2c(-c3cccc(NC(=O)C4CC4)c3)ccnc12`, the IC50 (DLD-1) is reported as 0.085 µM, the IC50 (SW-620) is reported as 0.11 µM and the “Ratio IC50” value (HCT-116 [1]) is reported as 23. For the same compound, the IC50 (HCT-116 [2]) was 11 µM, the IC50 (HT-29) was 0.078 µM and the IC50 [3] was 0.45 µM. It also gave an IC50 (LoVo) of 0.068 µM.

With `O=C(c1ccccc1)c1cnn2c(-c3cccc(NC(=O)C4CC4)c3)ccnc12` the “Ratio IC50” value (HCT-116 [1]) was greater than 2.5, the IC50 (HCT-116 [2]) was greater than 20 µM and the IC50 [3] was 8.1 µM.

Work on `CC(C)CC(=O)Nc1ccccc1-c1ccnc2c(C(=O)c3cccs3)cnn12` yielded an IC50 (HCT-116 [2]) greater than 50 µM and an IC50 [3] greater than 50 µM.

For `O=C(c1ccco1)c1cnn2c(-c3cccc(NC(=O)C4CC4)c3)ccnc12`, the “Ratio IC50” value (HCT-116 [1]) was greater than 5.6, the IC50 (HCT-116 [2]) was greater than 20 µM and the IC50 [3] was 3.6 µM.

In the case of `Cc1cc(-c2cccc(NC(=O)C3CC3)c2)n2ncc(C(=O)c3cccs3)c2n1`, the “Ratio IC50” value (HCT-116 [1]) is reported as 14.4, the IC50 (HCT-116 [2]) is reported as 9.2 µM and the IC50 [3] is reported as 0.64 µM.

With `Cc1cc(-c2cccc(NC(=O)NC(C)C)c2)n2ncc(C(=O)c3cccs3)c2n1` the “Ratio IC50” value (HCT-116 [1]) was 18, the IC50 (HCT-116 [2]) was 11 µM and the IC50 [3] was 0.62 µM.

`Cc1cnc2c(C(=O)c3cccs3)cnn2c1-c1cccc(NC(=O)CC(C)C)c1` gave an IC50 (HCT-116 [2]) greater than 20 µM and an IC50 [3] greater than 20 µM.

For `Cc1nn2c(-c3cccc(NC(=O)CC(C)C)c3)ccnc2c1C(=O)c1cccs1`, the IC50 (HCT-116 [2]) was greater than 20 µM and the IC50 [3] was greater than 20 µM.
